Measurements from ChEMBL document CHEMBL2093137, “WHO-TDR NTD Screening”.
Converted amounts (≈) assume the structure as drawn.

Experiments:
[1] = WHO-TDR: Cytotoxicity; type: toxicity, cell-based; details: human, MRC5 cells
Plasmodium falciparum K1 = test: WHO-TDR: Malaria; type: functional, organism-based, Homo sapiens; details: Erythrocyte
In short: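 Whole-organism screen of a 10,000-compound diverse library from Life Chemicals, filtered for drug-likeness and reactive groups, against intra-erythrocytic Plasmodium falciparum K1 strain in human red blood cells. The assay followed previously published standard procedures, with a reference drug as positive control. Antiplasmodial potency is reported as IC50.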

Trypanosoma cruzi = test: WHO-TDR: Chagas disease; type: functional, organism-based, Homo sapiens; details: MRC5
In short: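 Whole-organism screen of a 10,000-compound diverse library from Life Chemicals, filtered for drug-likeness and reactive groups, against intracellular amastigotes of Trypanosoma cruzi Tulahuen CL2 beta-galactosidase strain grown in MRC-5SV2 human lung fibroblast host cells. The assay followed previously published standard procedures, with a reference drug as positive control. Antiparasitic potency is reported as IC50.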

[2] = system: Trypanosoma brucei brucei; test: WHO-TDR: Human African Trypanosomiasis (HAT); type: functional, organism-based; details: Squib-427
In short: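 Whole-organism screen of a 10,000-compound diverse library from Life Chemicals, filtered for drug-likeness and reactive groups, against bloodstream forms of Trypanosoma brucei Squib 427 strain. The assay followed previously published standard procedures, with reference drugs as positive controls. Antiparasitic potency is reported as IC50.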

Leishmania infantum = test: WHO-TDR: Leishmaniasis; type: functional, organism-based, Mus musculus; details: Macrophage
In short: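 Whole-organism screen of a 10,000-compound diverse library from Life Chemicals, filtered for drug-likeness and reactive groups, against intracellular amastigotes of Leishmania infantum MHOM/MA(BE)/67 in murine peritoneal macrophage host cells. The assay followed previously published standard procedures, with a reference drug as positive control. Antiparasitic potency is reported as IC50.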

Schistosoma mansoni = test: WHO-TDR: Schistosomiasis; type: functional; design: concentration or dose not given beside the values
In short: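 Percent inhibition and IC50 describe activity against whole Schistosoma mansoni worms of the Puerto Rican strain, tested as larvae and/or adults. The compounds screened were a diverse set of 10,000 from Life Chemicals, filtered for drug-likeness and reactive groups. Testing followed previously published standard procedures, with a reference drug as positive control.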

Onchocerca ochengi = test: WHO-TDR: Onchocerciasis; type: functional; design: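 at 12.5 µM on microfilariae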
In short: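 Percent inhibition and IC50 describe activity against microfilariae of Onchocerca ochengi or Onchocerca lienalis, used as animal-pathogen substitutes for the human parasite. The compounds tested made up a 10,000-member diverse library from Life Chemicals.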

Brugia malayi = test: WHO-TDR: Lymphatic Filariasis; type: functional; design: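 tested at 10 µM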
In short: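 The screening set was a 10,000-compound diverse library from Life Chemicals, filtered for drug-likeness and for reactive groups. It was run against Brugia malayi microfilariae as whole organisms, using previously published standard procedures. Reference drugs acted as positive controls, and activity is reported both as percent inhibition and as IC50.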

| SMILES | IC50 [1] [µg/mL] | IC50 (Plasmodium falciparum K1) [µg/mL] | IC50 (Trypanosoma cruzi) [µg/mL] | IC50 [2] [µg/mL] | IC50 (Leishmania infantum) [µg/mL] | % Inhibition (Schistosoma mansoni) [%] | % Inhibition (Onchocerca ochengi) [%] | % Inhibition (Brugia malayi) [%] |
| --- | --- | --- | --- | --- | --- | --- | --- | --- |
| O=c1ccc(-c2ccc(F)cc2)nn1CCCNS(=O)(=O)c1cc(F)ccc1F | 3.28 (≈ 7.74 µM) | > 12.7 | > 12.7 | 4.24 (≈ 10 µM) | > 12.7 | 0 | 100 | 0 |
| CSc1ccccc1NC(=O)c1ccc(Cl)s1 | > 8.51 | > 8.51 | > 8.51 | > 8.51 | > 8.51 | 0 | 100 | 25 |
| O=C(NCCNc1ccc(Nc2ccccn2)nn1)Nc1ccc(F)cc1 | > 11 | > 11 | > 11 | 3.66 (≈ 9.95 µM) | > 11 | 0 | 100 | 0 |
| O=C(Cc1csc(NC(=O)c2ccc[nH]c2=O)n1)NCc1ccncc1 | > 11.1 | > 11.1 | > 11.1 | > 11.1 | > 11.1 | 100 | 0 | 20 |
| COc1ccc(CCC(=O)NCCc2ccc(N3CCCC3)cc2)cc1 | > 10.6 | > 10.6 | > 10.6 | > 10.6 | 0.342 (≈ 0.97 µM) | 0 | 0 | 0 |
| O=C(Nc1ccc(SCC(=O)N2CCc3ccccc32)nn1)c1ccccc1F | > 12.3 | > 12.3 | > 12.3 | > 12.3 | 0.397 (≈ 0.972 µM) | 0 | 0 | 0 |
| CCc1ccc2nc(N(CCCn3ccnc3)C(=O)C3COc4ccccc4O3)sc2c1 (stereo unspecified) | 4.4 (≈ 9.81 µM) | 0.363 (≈ 0.809 µM) | 1.22 (≈ 2.73 µM) | 4.71 (≈ 10.5 µM) | 4.71 (≈ 10.5 µM) | 0 | 100 | 0 |
| COc1cccc(NC(=O)NCCNc2ccc(Nc3cccc(C)n3)nn2)c1 | > 11.8 | 4.98 (≈ 12.6 µM) | > 11.8 | 4.13 (≈ 10.5 µM) | > 11.8 | 0 | 100 | 0 |
| CCOC(=O)c1sc(-c2ccccc2)cc1NC(=O)c1ccnn1C | > 10.7 | > 10.7 | > 10.7 | > 10.7 | 0.345 (≈ 0.971 µM) | 0 | 0 | 0 |
| O=C(C1CCCC1)N1CCN(c2ccc(-c3ccccn3)nn2)CC1 | 4.9 (≈ 14.5 µM) | 4.13 (≈ 12.3 µM) | 1.19 (≈ 3.52 µM) | 3.2 (≈ 9.49 µM) | 0.328 (≈ 0.972 µM) | 41.7 | 0 | 33.33 |
| CCSc1ccccc1C(=O)Nc1nnc(Cc2cccs2)o1 | 9.48 (≈ 27.5 µM) | > 10.4 | 3.48 (≈ 10.1 µM) | 3.35 (≈ 9.71 µM) | 0.336 (≈ 0.973 µM) | 33.3 | 0 | 0 |
| O=C(Cc1ccc(Cl)cc1)NCCS(=O)(=O)N1CCN(Cc2ccccc2)CC1 | > 14.2 | > 14.2 | > 14.2 | > 14.2 | > 14.2 | 0 | 100 | 20 |
| O=S(=O)(NCC(c1cccs1)N1CCOCC1)c1ccc(Cl)s1 (stereo unspecified) | > 11.8 | > 11.8 | > 11.8 | > 11.8 | > 11.8 | 0 | 100 | 0 |
| O=C(C1CC1)N1CCN(c2ccc(-c3ccccn3)nn2)CC1 | 2.38 (≈ 7.7 µM) | 1.05 (≈ 3.39 µM) | 2.1 (≈ 6.77 µM) | 2.94 (≈ 9.49 µM) | > 9.28 | 25 | 100 | 33.33 |
| O=C(NCCNc1ccc(Nc2ccccn2)nn1)c1cccc(C(F)(F)F)c1 | 10.1 (≈ 25 µM) | 5.09 (≈ 12.6 µM) | > 12.1 | 6.4 (≈ 15.9 µM) | > 12.1 | 0 | 100 | 50 |
| C=CCn1c(Sc2nc3ccccc3o2)nc2c1c(=O)[nH]c(=O)n2C | > 10.7 | 10.7 (≈ 30 µM) | 4.04 (≈ 11.4 µM) | 0.337 (≈ 0.948 µM) | > 10.7 | 0 | 0 | 20 |
| CCn1nc(C(=O)Nc2nnc(CCSc3ccccc3)o2)cc1C | > 10.7 | > 10.7 | > 10.7 | > 10.7 | > 10.7 | 0 | 100 | 0 |
| Cc1ccc(C)c2sc(N(CCCn3ccnc3)C(=O)COc3ccccc3)nc12 | 5.31 (≈ 12.6 µM) | 2.34 (≈ 5.56 µM) | 1.14 (≈ 2.71 µM) | 4.44 (≈ 10.6 µM) | 9.34 (≈ 22.2 µM) | 0 | 100 | 0 |
| CS(=O)(=O)N1CCCCC1C(=O)Nc1nc(-c2nc3ccccc3s2)cs1 (stereo unspecified) | > 12.7 | > 12.7 | > 12.7 | > 12.7 | > 12.7 | 0 | 100 | 0 |
| C/C=C/Cn1c(=O)c2c(nc3n(C(C)c4ccccc4)c(C)cn23)n(C)c1=O (stereo unspecified) | > 11.3 | 6.29 (≈ 16.7 µM) | 3.82 (≈ 10.1 µM) | 0.099 (≈ 0.262 µM) | > 11.3 | 0 | 0 | 20 |
| Cc1c(Cl)cccc1-n1c(-c2ccc(F)cc2)cn2c3c(=O)n(C)c(=O)n(C)c3nc12 | 6.43 (≈ 14.7 µM) | 2.97 (≈ 6.79 µM) | > 13.1 | 3.81 (≈ 8.7 µM) | 4.25 (≈ 9.71 µM) | 0 | 100 | 20 |
| Cc1cc(C(=O)Nc2nc(-c3cc4ccccc4o3)cs2)on1 | > 9.76 | > 9.76 | > 9.76 | > 9.76 | 3.16 (≈ 9.71 µM) | 0 | 100 | 20 |
